Experimental data: ChEMBL document CHEMBL3124899, “Design, synthesis, and characterization of α-ketoheterocycles that additionally target the cytosolic port Cys269 of fatty acid amide hydrolase” (J Med Chem, 2014)
Calls of active or inactive are those of the source. The calls are words filed in the database; no cut-off is given here.

How the values were obtained:
[1] = target: T1, Fatty-acid amide hydrolase 1 (Rattus norvegicus, UniProt P97612); assay: Time-dependent inhibition of recombinant rat FAAH expressed in Escherichia coli assessed as breakdown of [14C]-oleamide preincubated for 6 hrs by Dixon plot analysis
T1 sequence (P97612 whole entry): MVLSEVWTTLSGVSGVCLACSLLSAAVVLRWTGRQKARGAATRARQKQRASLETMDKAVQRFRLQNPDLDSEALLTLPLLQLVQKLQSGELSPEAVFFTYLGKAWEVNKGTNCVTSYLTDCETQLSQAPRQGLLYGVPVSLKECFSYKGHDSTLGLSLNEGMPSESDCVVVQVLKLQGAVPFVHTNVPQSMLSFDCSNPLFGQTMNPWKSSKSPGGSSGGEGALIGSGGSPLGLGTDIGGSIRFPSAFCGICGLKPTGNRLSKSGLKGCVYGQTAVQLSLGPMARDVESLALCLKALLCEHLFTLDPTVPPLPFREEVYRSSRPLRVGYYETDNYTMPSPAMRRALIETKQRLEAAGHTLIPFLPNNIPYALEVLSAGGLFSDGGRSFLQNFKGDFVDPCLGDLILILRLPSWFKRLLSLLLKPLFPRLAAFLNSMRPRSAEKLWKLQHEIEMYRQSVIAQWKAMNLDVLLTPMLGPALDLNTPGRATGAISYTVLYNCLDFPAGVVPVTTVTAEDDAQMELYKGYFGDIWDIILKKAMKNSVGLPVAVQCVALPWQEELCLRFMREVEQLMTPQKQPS
Method in brief: (§1)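 The reaction used 20 μM 14C-oleamide in pH 9.0 Tris/EDTA/Triton X-100/Hepes buffer at 20–23 °C, at three inhibitor concentrations. HCl-quenched time points were analysed by EtOAc extraction and TLC for oleic acid formation. Ki came from a Dixon plot.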

[2] = target: T2, Fatty-acid amide hydrolase 1 (Rattus norvegicus) (UniProt P97612); assay: Irreversible inhibition of recombinant rat FAAH expressed in Escherichia coli assessed as remaining activity at IC80 preincubated for 3 hrs followed by 370 fold dilution measured after 18 hrs
T2 sequence (whole entry): T1 sequence (P97612 whole entry)

[3] = target: T2, Fatty-acid amide hydrolase 1 (Rattus norvegicus); assay: Noncompetitive inhibition of recombinant rat FAAH expressed in Escherichia coli assessed as breakdown of [14C]-oleamide at 3 to 5 nM preincubated for 3 hrs by Lineweaver-Burk plot analysis
Mus musculus [4] = organism: Mus musculus; assay: Selectivity ratio of IC50 for mouse brain membrane KIAA1363 to IC50 for mouse FAAH
Mus musculus [5] = organism: Mus musculus; assay: Selectivity ratio of IC50 for mouse brain membrane MAGL to IC50 for mouse FAAH
Mus musculus [6] = organism: Mus musculus; assay: Selectivity ratio of IC50 for mouse brain membrane ABHD6 to IC50 for mouse FAAH
[7] = target: T1, Fatty-acid amide hydrolase 1; assay: Time-dependent inhibition of recombinant rat FAAH expressed in Escherichia coli assessed as breakdown of [14C]-oleamide preincubated for 1 hr by Dixon plot analysis; method in brief: as §1
[8] = target: T1, Fatty-acid amide hydrolase 1; assay: Inhibition of recombinant rat FAAH expressed in Escherichia coli assessed as breakdown of [14C]-oleamide by Dixon plot analysis
Method in brief: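 Purified rat FAAH expressed in E. coli, with no inhibitor preincubation. The enzyme was at 1 nM, or 800, 500 or 200 pM for tight binders. It was mixed with 20 μM 14C-oleamide in pH 9.0 Tris/EDTA/glycerol/Triton X-100/Hepes buffer at room temperature, with three inhibitor concentrations. Aliquots were quenched in 0.1 N HCl at three time points, extracted with EtOAc and separated by TLC. Ki came from a Dixon plot.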

[9] = target: T2, Fatty-acid amide hydrolase 1 (Rattus norvegicus); assay: Competitive reversible inhibition of recombinant rat FAAH expressed in Escherichia coli using [14C]-oleamide as substrate at 3 to 5 nM preincubated for 3 hrs by Lineweaver-Burk plot analysis
[10] = Chemical stability in assay buffer assessed as compound hydrolysis after 6 hrs; type: physicochemical
[11] = target: T2, Fatty-acid amide hydrolase 1 (Rattus norvegicus); assay: Mixed-type inhibition of recombinant rat FAAH expressed in Escherichia coli assessed as breakdown of [14C]-oleamide preincubated for 3 hrs by Lineweaver-Burk plot analysis
[12] = target: T1, Fatty-acid amide hydrolase 1; assay: Time-dependent inhibition of recombinant rat FAAH expressed in Escherichia coli assessed as breakdown of [14C]-oleamide preincubated for 3 hrs by Dixon plot analysis; method in brief: as §1
Mus musculus [13] = assay: In vivo inhibition of FAAH in C57Bl/6J mouse assessed as increase in AEA level in brain at 30 mg/kg, ip measured within 1.5 to 3 hrs; type: functional, organism-based; design: dose 30 mg/kg
Mus musculus [14] = assay: In vivo inhibition of FAAH in C57Bl/6J mouse assessed as increase in OEA level in brain at 30 mg/kg, ip measured after > 6 hrs; type: functional, organism-based; design: dose 30 mg/kg
Mus musculus [15] = assay: In vivo inhibition of FAAH in C57Bl/6J mouse assessed as increase in OEA level in brain at 30 mg/kg, ip measured within 1.5 to 3 hrs; type: functional, organism-based; design: dose 30 mg/kg
Mus musculus [16] = assay: In vivo inhibition of FAAH in C57Bl/6J mouse assessed as increase in AEA level in brain at 30 mg/kg, ip measured after > 6 hrs; type: functional, organism-based; design: dose 30 mg/kg
Mus musculus [17] = assay: In vivo inhibition of FAAH in C57Bl/6J mouse assessed as increase in PEA level in brain at 30 mg/kg, ip measured after > 6 hrs; type: functional, organism-based; design: dose 30 mg/kg
[18] = target: T2, Fatty-acid amide hydrolase 1 (Rattus norvegicus); assay: Noncompetitive inhibition of recombinant rat FAAH expressed in Escherichia coli assessed as breakdown of [14C]-oleamide at 0.5 to 5 nM preincubated for 3 hrs by Lineweaver-Burk plot analysis
Mus musculus [19] = assay: In vivo inhibition of FAAH in C57Bl/6J mouse assessed as increase in PEA level in brain at 30 mg/kg, ip measured within 1.5 to 3 hrs; type: functional, organism-based; design: dose 30 mg/kg
Mus musculus [20] = assay: In vivo inhibition of FAAH in C57Bl/6J mouse assessed as increase in AEA level in brain at 30 mg/kg, ip after 3 hrs relative to vehicle-treated control; type: functional; settings: route intraperitoneal
Method in brief: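 Male C57Bl/6J mice (<6 months, 20–28 g), n = 3, received 30 mg/kg i.p. in 18:1:1 saline/ethanol/emulphor at 10 μL/g. Brains were taken 3 h later and homogenized in CHCl3/MeOH/Tris with d4-PEA, d4-AEA and pentadecanoic acid standards. The organic extract was quantified by LC–ESI-MS/MS in positive mode and compared with vehicle-treated mice.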

[21] = target: T2, Fatty-acid amide hydrolase 1 (Rattus norvegicus); assay: Noncompetitive inhibition of recombinant rat FAAH expressed in Escherichia coli assessed as breakdown of [14C]-oleamide at 1 to 5 nM preincubated for 3 hrs by Lineweaver-Burk plot analysis
[22] = target: T2, Fatty-acid amide hydrolase 1 (Rattus norvegicus); assay: Competitive reversible inhibition of recombinant rat FAAH expressed in Escherichia coli using [14C]-oleamide as substrate at 1 to 5 nM preincubated for 3 hrs by Lineweaver-Burk plot analysis
Mus musculus [23] = assay: In vivo inhibition of FAAH in C57Bl/6J mouse assessed as increase in AEA level in brain at 30 mg/kg, ip measured within 2 to 3 hrs; type: functional, organism-based; design: dose 30 mg/kg
Mus musculus [24] = assay: In vivo inhibition of FAAH in C57Bl/6J mouse assessed as increase in PEA level in brain at 30 mg/kg, ip measured within 2 to 3 hrs; type: functional, organism-based; design: dose 30 mg/kg
Mus musculus [25] = assay: In vivo inhibition of FAAH in C57Bl/6J mouse assessed as increase in OEA level in brain at 30 mg/kg, ip measured within 2 to 3 hrs; type: functional, organism-based; design: dose 30 mg/kg
[26] = target: T2, Fatty-acid amide hydrolase 1 (Rattus norvegicus); settings: 1 to 10 nM
[27] = target: T2, Fatty-acid amide hydrolase 1 (Rattus norvegicus); settings: 5 to 10 nM
[28] = target: T2, Fatty-acid amide hydrolase 1 (Rattus norvegicus); assay: Noncompetitive inhibition of recombinant rat FAAH expressed in Escherichia coli assessed as breakdown of [14C]-oleamide at 1 to 3 nM preincubated for 3 hrs by Lineweaver-Burk plot analysis
[29] = Chemical stability in enzymatic assay buffer assessed as transient enzyme adduct formation; type: ADME

Compound `N#CCCCCCc1cnc(C(=O)CCCCCCc2ccccc2)o1` has a Ki [1] of 4 nM.

With `COC(=N)Cc1ccc(-c2cnc(C(=O)CCCCCCc3ccccc3)o2)nc1` the Ki [1] was 0.6 nM, the “remaining activity after dilution” value [2] was “Active” and the inhibition [3] was “Active”. It also gave a Ratio IC50 (Mus musculus [4]) greater than 10000, a Ratio IC50 (Mus musculus [5]) greater than 200 and a Ratio IC50 (Mus musculus [6]) greater than 10000.

Work on `O=C(CCCCCCc1ccccc1)c1ncc(CCCCCBr)o1` yielded a Ki [1] of 6 nM, a Ki [7] of 6.1 nM and a Ki [8] of 6.1 nM.

`O=C(CCCCCCc1ccccc1)c1ncc(-c2ccc(CCl)cn2)o1` gave a Ki [1] of 24.6 nM.

For `CSC(=O)CCCCc1cnc(C(=O)CCCCCCc2ccccc2)o1`, the inhibition [9] was “Active” and the Stability [10] was “Stable”.

For `CCOC(=O)/C=C/c1ccc(-c2cnc(C(=O)CCCCCCc3ccccc3)o2)nc1`, the inhibition [11] was “Dose-dependent effect” and the “remaining activity after dilution” value [2] was “Active”.

With `O=C(CCCCCCc1ccccc1)c1ncc(-c2ccc(CBr)cn2)o1` the Ki [12] was 0.2 nM, the Ki [1] was 0.2 nM and the inhibition (Mus musculus [13]) was “Active”. For the same compound, the inhibition (Mus musculus [14]) was “Active”, the “remaining activity after dilution” value [2] was “Active” and the inhibition (Mus musculus [15]) was “Active”. For the same compound, the inhibition (Mus musculus [16]) was “Active”, the inhibition (Mus musculus [17]) was “Active” and the Ratio IC50 (Mus musculus [4]) was greater than 10000. The inhibition [18] was “Active”, the inhibition (Mus musculus [19]) was “Active” and the “fold change (FC)” value (Mus musculus [20]) was 3.2. It also gave a Ratio IC50 (Mus musculus [5]) greater than 200 and a Ratio IC50 (Mus musculus [6]) greater than 10000.

Work on `CSCCCCCc1cnc(C(=O)CCCCCCc2ccccc2)o1` yielded a Ki [12] of 6.4 nM.

For `CCOS(=O)(=O)/C=C/c1ccc(-c2cnc(C(=O)CCCCCCc3ccccc3)o2)nc1`, the inhibition [21] was “Active”, the “remaining activity after dilution” value [2] was “Active” and the Ki [7] was 0.3 nM. The Ratio IC50 (Mus musculus [4]) was greater than 10000, the “fold change (FC)” value (Mus musculus [20]) was 3.2 and the Ratio IC50 (Mus musculus [5]) was greater than 200. For the same compound, the Ratio IC50 (Mus musculus [6]) was greater than 10000.

In the case of `COC(=O)c1ccc(-c2cnc(C(=O)CCCCCCc3ccccc3)o2)nc1`, the inhibition [22] is reported as “Active”.

For `O=C(CCCCCCc1ccccc1)c1ncc(-c2ccccn2)o1`, the inhibition (Mus musculus [23]) was “Active”, the inhibition (Mus musculus [24]) was “Active” and the inhibition (Mus musculus [25]) was “Active”. The inhibition [26] was “Active”.

In the case of `CSC(=O)Cc1ccc(-c2cnc(C(=O)CCCCCCc3ccccc3)o2)nc1`, the inhibition [27] is reported as “Active”.

In the case of `N#CCc1ccc(-c2cnc(C(=O)CCCCCCc3ccccc3)o2)nc1`, the Ki [1] is reported as 0.5 nM, the inhibition (Mus musculus [13]) is reported as “Active” and the inhibition (Mus musculus [14]) is reported as “Active”. The inhibition [21] was “Active”, the “remaining activity after dilution” value [2] was “Active” and the inhibition (Mus musculus [15]) was “Active”. The inhibition (Mus musculus [16]) was “Active”, the inhibition (Mus musculus [17]) was “Active” and the Ratio IC50 (Mus musculus [4]) was greater than 10000. The inhibition (Mus musculus [19]) was “Active”, the “fold change (FC)” value (Mus musculus [20]) was 3.2 and the Ratio IC50 (Mus musculus [5]) was greater than 200. For the same compound, the Ratio IC50 (Mus musculus [6]) was greater than 10000.

In the case of `C[S+]([O-])/C=C/c1ccc(-c2cnc(C(=O)CCCCCCc3ccccc3)o2)nc1` (configuration not stated), the inhibition [28] is reported as “Active”, the “remaining activity after dilution” value [2] is reported as “Active” and the Ratio IC50 (Mus musculus [4]) is reported as greater than 10000. For the same compound, the “fold change (FC)” value (Mus musculus [20]) was 2.6, the Ratio IC50 (Mus musculus [5]) was greater than 200 and the Ratio IC50 (Mus musculus [6]) was greater than 10000.

In the case of `N#C/C=C/c1ccc(-c2cnc(C(=O)CCCCCCc3ccccc3)o2)nc1`, the Ki [1] is reported as 2.7 nM, the inhibition [11] is reported as “Dose-dependent effect” and the “remaining activity after dilution” value [2] is reported as “Active”.

In the case of `CS(=O)(=O)/C=C/c1ccc(-c2cnc(C(=O)CCCCCCc3ccccc3)o2)nc1`, the Ki [12] is reported as 0.3 nM, the “remaining activity after dilution” value [2] is reported as “Active” and the inhibition [3] is reported as “Active”. For the same compound, the Ratio IC50 (Mus musculus [4]) was greater than 10000, the “fold change (FC)” value (Mus musculus [20]) was 2.8 and the Ratio IC50 (Mus musculus [5]) was greater than 200. It also gave a Ratio IC50 (Mus musculus [6]) greater than 10000.

With `CSC(=O)c1ccc(-c2cnc(C(=O)CCCCCCc3ccccc3)o2)nc1` the Ki [12] was 2 nM, the inhibition [9] was “Active” and the Ki [8] was 2 nM. The Stability [10] was “Stable” and the Stability [29] was “Stable”.
